We go through two molecules from ChEMBL document CHEMBL4396890, “Synthesis, Biological Evaluation, Structure-Activity Relationship, and Mechanism of Action Studies of Quinoline-Metronidazole Derivatives Against Experimental Visceral Leishmaniasis” (J Med Chem, 2019).

Activity calls are given as the source filed them. The rule behind the calls is not given here.

Data set [1] has as its system Leishmania donovani. The data set is described as follows: Antileishmanial activity against Leishmania donovani MHOM/IN/80/Dd8 amastigotes harboring luciferase reporter gene infected in mouse J774 cells at 50 uM after 48 hrs by Giemsa staining-based microscopic assay relative to control. Format: functional. To be noted: MHOM/IN/80/Dd8, J774, 48 h. The method in brief:
(§1)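 Infection of J774 macrophages with L. donovani Dd8 promastigotes at a 1:8 cell:parasite ratio. Compounds were diluted 2-fold in RPMI over 3.125–100 μM final and applied for 48 h. Amastigote inhibition was read by luciferase (RLU) or by Giemsa count of amastigotes per 100 macrophages. IC50 was from dose–response; n = 3 independent experiments done in replicate.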
(A reporter such as luciferase makes a cellular process visible.)

A short description of data set [2]: Intrinsic clearance in rat liver microsomes at 10 ug/ml preincubated for 5 mins followed by NADPH addition measured after 60 mins by UPLC analysis. Format: ADME, Microsome. The settings on record: read-out: CLH. In outline:
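Compound was incubated with rat liver microsomes, sampling % remaining up to 60 min. In vitro half-life and related parameters came from a plot of ln(% remaining) versus incubation time.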
(Liver microsomes are vesicles of endoplasmic reticulum, rich in cytochrome P450 enzymes.)

Data set [3] has as its system Leishmania donovani. The data set is described as follows: Antileishmanial activity against Leishmania donovani MHOM/IN/80/Dd8 amastigotes harboring luciferase reporter gene infected in mouse J774 cells at 100 uM after 48 hrs by Steady-Glo luminescence assay. Format: functional, organism-based. In outline: as §1
Data set [4] is described as follows: Stability of the compound in simulated gastric fluid assessed as parent compound remaining measured after 2 hrs by UPLC analysis. Format: ADME. The settings on record: read-out: Stability. In outline: (§2)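 Compound incubated 2 h in simulated gastric fluid (pH 1.2) […] or in simulated intestinal fluid (pH 6.5) […]; the percentage of intact compound remaining was reported.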

Data set [5] is described as follows: Toxicity in BALB/c mouse infected with Leishmania donovani MHOM/IN/80/Dd8 promastigotes assessed as effect on health at 12.5 to 200 mg/kg, ip administered once daily for 5 days measured up to 7 days post dose. Format: organism-based. The settings on record: in vivo. The method in brief: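 BALB/c mice (20 ± 2 g) were infected by tail-vein injection of 2 × 10^7 stationary-phase promastigotes. At day 15 they received ip doses in 8% DMSO/PBS for 5 consecutive days and were killed at day 7 post-treatment. Survival, general health and body weight were monitored; 5 mice per group.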

For data set [6], the system named is Leishmania donovani. The data set is described as follows: Antileishmanial activity against Leishmania donovani MHOM/IN/80/Dd8 promastigotes infected in BALB/c mouse assessed as reduction in parasite load in liver at 200 mg/kg, ip administered once daily for 5 days measured 7 days post dose by giemsa staining-based assay relative to control. Also on record: scale not given: the % may be the effect or the level left. Format: functional. The method in brief: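 Hamster-passaged strain was transformed to promastigotes. Stationary-phase cells (2 × 10^7 in 0.2 mL PBS) were injected into the tail vein of BALB/c mice. From day 15 post-infection, mice received compound ip in 8% DMSO in PBS for 5 consecutive days, 5 mice per group. Mice were killed day 7 post-treatment. Liver and spleen burden was read from Giemsa-stained stamp smears as LDU.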

Data set [7] concerns Leishmania donovani. The data set is described as follows: Antileishmanial activity against Leishmania donovani MHOM/IN/80/Dd8 promastigotes harboring luciferase reporter gene by MTT assay. Format: functional, organism-based. The settings on record: TDE = time-dependent effect. The method in brief:
(§3)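 Luciferase-expressing L. donovani Dd8 promastigotes were grown at 24 °C in M199 with 10% heat-inactivated FBS and G418 20 μg/mL. They were exposed to a range of concentrations for 48 h, and viability was read by MTT absorbance as percent of untreated control. IC50 was from dose–response; n = 3 independent experiments done in replicate.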

For data set [8], the system named is Leishmania donovani. The data set can be described thus: Antileishmanial activity against Leishmania donovani MHOM/IN/80/Dd8 promastigotes harboring luciferase reporter gene after 48 hrs by MTT assay. The settings on record: for IC50: MHOM/IN/80/Dd8, 48 h. Format: functional, organism-based. In outline:
as §3

Data set [9] can be described thus: Stability of the compound in simulated intestinal fluid assessed as parent compound remaining measured after 2 hrs by UPLC analysis. Format: ADME. The settings on record: read-out: Stability. The method in brief:
as §2

Data set [10] has as its system Leishmania donovani. The data set is described as follows: Antileishmanial activity against Leishmania donovani MHOM/IN/80/Dd8 promastigotes harboring luciferase reporter gene after 48 hrs by Steady-Glo luminescence assay. To be noted: for IC50: MHOM/IN/80/Dd8, 48 h. Format: functional, organism-based. In outline:
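Luciferase-expressing L. donovani Dd8 promastigotes were grown at 24 °C in M199 with 10% heat-inactivated FBS and G418 20 μg/mL. They were treated at varied concentrations for 24 and 48 h, and inhibition was read as relative luminescence units versus untreated control. IC50 was from dose–response; screening values are mean ± SD of at least three experiments in duplicate.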

Data set [11] has as its system Leishmania donovani. The data set is described as follows: Induction of reactive oxygen species generation in Leishmania donovani MHOM/IN/80/Dd8 promastigotes at 50 uM measured after 48 hrs by H2DCFDA probe-based flow cytometry (reference value: 7%). Format: functional. A general note: A flow cytometer gives signals particle by particle.
The subject of data set [12] is Leishmania donovani. The data set can be described thus: Induction of morphological changes in Leishmania donovani MHOM/IN/80/Dd8 promastigotes assessed as appearance of round shape parasite at 50 uM after 48 hrs by bright field microscopic analysis. Format: functional, organism-based.
The test system of data set [13] is Leishmania donovani. The data set is described as follows: Antileishmanial activity against Leishmania donovani MHOM/IN/80/Dd8 amastigotes harboring luciferase reporter gene infected in mouse J774 cells assessed as stimulation of host immunity by measuring change in IL10 level at 50 uM after 48 hrs by ELISA. Format: functional, organism-based. In outline:
(§4)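 Infected J774 macrophages (24 h infection) were treated with 50 μM compound for 48 h. Culture supernatants were assayed by ELISA for TNF-α and IL-12 (Th1) and for TGF-β and IL-10 (Th2), compared with infected untreated cells.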

Data set [14] has as its system Leishmania donovani. The data set can be described thus: Induction of apoptosis in Leishmania donovani MHOM/IN/80/Dd8 promastigotes assessed as early apoptotic cells at 50 uM measured after 24 hrs by Annexin V-FITC/propidium iodide staining based assay (reference value: 6.91%). Format: functional.
For data set [15], the system named is Leishmania donovani. The data set can be described thus: Induction of apoptosis in Leishmania donovani MHOM/IN/80/Dd8 promastigotes assessed as DNA fragmentation at 50 uM after 48 hrs by TUNEL staining-based confocal microscopic analysis. Format: functional, organism-based. In outline: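 Log-phase promastigotes (1 × 10^5) were treated with 50 μM compound or 0.1% DMSO vehicle for 48 h. DNA fragmentation was labelled with an APO-BrdU TUNEL kit with PI counterstain. Cells were imaged by phase-contrast and fluorescence microscopy.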

Data set [16] has as its system Leishmania donovani. The data set is described as follows: Induction of apoptosis in Leishmania donovani MHOM/IN/80/Dd8 promastigotes assessed as early apoptotic cells at 50 uM measured after 12 hrs by Annexin V-FITC/propidium iodide staining based assay (reference value: 6.91%). Format: functional.
Data set [17] in a line: Cmax in BALB/c mouse at 50 mg/kg, po administered via gavage by LC-MS/MS analysis. Format: ADME, organism-based. Also on record: dose 50 mg/kg, route oral. The settings on record: in vivo.
Data set [18] relates to Leishmania donovani. The data set is described as follows: Induction of apoptosis in Leishmania donovani MHOM/IN/80/Dd8 promastigotes assessed as late apoptotic cells at 50 uM measured after 48 hrs by Annexin V-FITC/propidium iodide staining based assay (reference value: 0.46%). Format: functional.
Data set [19] concerns Leishmania donovani. The data set is described as follows: Induction of mitochondrial potential loss in Leishmania donovani MHOM/IN/80/Dd8 promastigotes assessed as shift in red to green fluorescence at 50 uM after 6 hrs by JC1 dye-based flow cytometry (reference value: 7.37%). Format: functional. The method in brief: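 Exponential-phase promastigotes were incubated with 50 μM compound for 6−48 h, or 0.1% DMSO vehicle. CCCP (50 μM) served as positive control. After JC-1 staining, the red-to-green fluorescence shift was measured by flow cytometry.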

Data set [20] relates to Leishmania donovani. The data set is described as follows: Antileishmanial activity against Leishmania donovani MHOM/IN/80/Dd8 amastigotes harboring luciferase reporter gene infected in mouse J774 cells assessed as stimulation of host immunity by measuring change in TNFalpha level at 50 uM after 48 hrs by ELISA. Format: functional, organism-based. The method in brief: as §4

A short description of data set [21]: Elimination rate constant in BALB/c mouse at 50 mg/kg, po administered via gavage by LC-MS/MS analysis. Format: ADME, organism-based. The settings on record: in vivo.

As for `Cc1cc(-c2cccc(OCCn3c([N+](=O)[O-])cnc3C)c2)nc2ccccc12`, the inhibition – broadly, the drop in the measured response relative to a control, in per cent – at 50 µM in the data set with Leishmania donovani [1] was more than 93%. Further, the microsomal CLint at 10 ug/ml in data set [2] is 10.7 µL/min/mg. The inhibition entry in the data set with Leishmania donovani [3] is “Active”. In addition, the remaining at 2 h is 84.7% in [4] and 11.4% in [9]. The Activity result in data set [5] is given as “Non-Toxic”; in the data set on Leishmania donovani [6], 55.5%. Moreover, the inhibition entry with Leishmania donovani [7] is “Tde”; with Leishmania donovani [8], “Dose-dependent effect”; in the data set with Leishmania donovani [10], “Dose-dependent effect”. Besides, the values for the IC50 in the data set with Leishmania donovani [8] and with Leishmania donovani [10] were 9.4 µM and 9.54 µM, respectively.

As for `Cc1cc(-c2ccc(OCCn3c([N+](=O)[O-])cnc3C)cc2)nc2ccccc12`, the Activity with Leishmania donovani [11] was 58.2%; in the data set on Leishmania donovani [14], 4.04%; in [5] it was “Non-Toxic”; in the data set with Leishmania donovani [6], 82.7%; in the data set on Leishmania donovani [16] it was 12.89%; in the data set with Leishmania donovani [18], 44.11%. The Activity in the data set on Leishmania donovani [19] is 23.15%. In the data set with Leishmania donovani [1], this molecule displayed an inhibition at 50 µM of more than 93%. The microsomal CLint at 10 ug/ml in [2] came to 9.3 µL/min/mg. Also, the result with Leishmania donovani [12] and in the data set with Leishmania donovani [15] was Active. Further, the result with Leishmania donovani [13] and in the data set with Leishmania donovani [20] was inactive. In the data set on Leishmania donovani [3], the inhibition result was “Active”. Besides, the remaining at 2 h in [4] was 83.6%; in [9], 43.6%. Further, the inhibition result with Leishmania donovani [7] is “Tde”; in the data set with Leishmania donovani [8], “Dose-dependent effect”; in the data set with Leishmania donovani [10] it was “Dose-dependent effect”. Moreover, the IC50 (usually the midpoint of a concentration-inhibition curve) was 5.3 µM in the data set on Leishmania donovani [8] and 5.42 µM with Leishmania donovani [10]. The concentration in data set [17] peaked (Cmax) at 6860 ng/mL. This molecule had a k el in data set [21] of 4.72e-05 s⁻¹.
